The source made the active and inactive calls. The calls are words filed in the database; no cut-off is given here.
Key:
[1] = Cytotoxicity against human HeLaS3 cells after 48 hrs by […] assay; assay type: functional, cell-based; conditions: HeLa S3, 48 h
Summary of the method: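 HeLa S₃ cells seeded at 3 × 10³ cells/well and incubated overnight, then exposed to a range of compound concentrations for 48 h. WST-8 reagent added for 2 h and absorbance read at 450 nm. Viability (% control) = (sample absorbance − blank) / (0 µM well absorbance) × 100.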

[2] = Cell cycle arrest in human HeLaS3 cells assessed as accumulation at M phase at 1 uM after 18 hrs by flow cytometry; assay type: functional, cell-based; conditions: HeLa S3
Summary of the method: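 HeLa S3 cells exposed 18 h to 1 μM compound, DMSO as vehicle control. Cells then fixed in cold (−20 °C) 70% EtOH (v/v), stained with propidium iodide. DNA content distribution obtained from total fluorescence intensities by quantitative flow cytometry.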

[3] = Cytotoxicity against human HeLaS3 cells after 48 hrs by […] assay relative to glaziovianin A; assay type: functional, HeLa S3
[4] = Cell cycle arrest in human HeLaS3 cells assessed as abnormal spindle structures with unaligned chromosomes at 1 uM after 18 hrs; assay type: functional, cell-based; conditions: HeLa S3
Summary of the method: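 HeLa S₃ cells given 1 µM compound or DMSO for 18 h. Microtubules immunostained with anti-α-tubulin antibody (DM1A) and chromosomes stained with Hoechst 33258. Spindle structures and chromosome alignment assessed by fluorescence microscopy.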

Structure (SMILES) | IC50 [1] | Activity [2] | Ratio [3] | Activity [4]
COc1cc2occ(-c3cc(OC)c4c(c3OC)OC(C)(C)O4)c(=O)c2cc1OC | > 100 µM | – | – | –
COc1cc(-c2coc3cc(OC)c(OC)c(OC)c3c2=O)c(OC)c2c1OCO2 | > 100 µM | – | – | –
COc1cc2occ(-c3cc(OC)c4c(c3OC)OCO4)c(=O)c2cc1OC [GLAZIOVIANIN A] | 0.59 µM | Active | – | –
COc1cc2c(=O)c(-c3cc(OC)c4c(c3OC)OCO4)coc2cc1OC1CCCCO1 (stereo not drawn) | > 100 µM | – | – | –
C#CCOc1cc2occ(-c3cc(OC)c4c(c3OC)OCO4)c(=O)c2cc1OC | 0.74 µM | – | 0.8 | –
COc1cc2occ(-c3ccc4c(c3)OCO4)c(=O)c2cc1OC | 56.2 µM | – | 0.01 | –
COc1cc2occ(-c3cc(OC)c(OC)c(OC)c3OC)c(=O)c2cc1OC | 22 µM | – | 0.027 | –
COc1cc2c(=O)c(-c3cc(OC)c4c(c3OC)OCO4)coc2cc1OCc1ccccc1 | 0.75 µM | – | 0.79 | –
COc1cc2c(=O)c(-c3cc(OC)c4c(c3OC)OCO4)coc2cc1O | > 100 µM | – | – | –
C=CCOc1cc2occ(-c3cc(OC)c4c(c3OC)OCO4)c(=O)c2cc1OC | 0.19 µM | Active | 3.1 | Active
